# Screening results: PubChem, The Scripps Research Institute Molecular Screening Center
# Sampled rows, rich in hits. Any-hit rate of the full collection: about 1.9%.
# CHRM5 PAM – human M5 muscarinic receptor positive allosteric modulators, primary screen, CHO-K1 cells, Fluo-8 calcium fluorescence; Muscarinic acetylcholine receptor M5 (Homo sapiens), P08912; CHO-K1 hM5, ACh EC20 PAM; 0% = ACh EC20, 100% = ACh EC100; activation, % at 3 µM; 360,000 tested, 0.3% active;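 active = activation above the run cutoff, the mean activation of all test compounds plus 3 SD, cut at about 18% in these data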
#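 Test system: CHO-K1 hM5 cells / Doses: single-point, 3 µM nominal / Times: Post-acetylcholine fluorescence recording 140 s / Technique: Fluo-8 calcium fluorescence / Measure: Max/basal fluorescence ratio as % of EC20–EC100 ACh window / Benchmarks: low control EC20 acetylcholine (0%), high control EC100 acetylcholine (100%) / Replicates: one well per compound, no replicates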
# CHRM4 antagonist – human M4 muscarinic receptor antagonists, primary screen, CHO cells, Fluo-8 calcium fluorescence; Muscarinic acetylcholine receptor M4 (Homo sapiens), P08173; AID 624125, 2012; inhibition, % at 3 µM; 360,000 tested, 0.73% active; CHO-hM4 cells, ACh EC80;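 active = inhibition above its plate's cutoff, the mean inhibition of sample wells plus 3 SD, cut at about 27% in these data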;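 note: 0% = acetylcholine EC80 with DMSO and 100% = DMSO without agonist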
# Target sequence (P08173 whole entry, looked up): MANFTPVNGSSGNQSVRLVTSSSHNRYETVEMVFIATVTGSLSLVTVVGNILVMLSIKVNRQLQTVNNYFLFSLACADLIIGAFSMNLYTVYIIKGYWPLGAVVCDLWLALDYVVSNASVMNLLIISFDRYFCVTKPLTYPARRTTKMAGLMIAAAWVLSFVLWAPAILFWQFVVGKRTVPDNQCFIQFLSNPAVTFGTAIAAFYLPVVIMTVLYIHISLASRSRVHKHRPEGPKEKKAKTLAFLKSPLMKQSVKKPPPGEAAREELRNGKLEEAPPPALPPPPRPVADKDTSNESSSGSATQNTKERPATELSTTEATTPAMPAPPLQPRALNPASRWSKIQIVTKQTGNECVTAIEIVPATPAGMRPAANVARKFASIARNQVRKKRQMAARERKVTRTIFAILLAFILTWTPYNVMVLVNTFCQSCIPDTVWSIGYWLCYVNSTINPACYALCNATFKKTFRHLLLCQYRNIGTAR
# M4 ag – human M4 muscarinic receptor agonists, primary screen, CHO-K1 cells, Fluo-8 calcium fluorescence | CHO-K1 hM4/Gqi5; vehicle 0%, full acetylcholine response 100% | AID 624127, 2012 | 360,000 tested, 0.14% active | activation, % at 3 µM;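 active = activation above the run mean over all test wells plus 3 SD, cut at about 32% in these data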;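 note: peak over basal fluorescence ratio per well then scaled between controls; 0% = DMSO wells and 100% = acetylcholine at EC100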
# M5 antag – human M5 muscarinic receptor antagonists, primary screen, CHO cells, Fluo-8 calcium fluorescence; Muscarinic acetylcholine receptor M5 (Homo sapiens), P08912; CHO-hM5 cells, ACh EC80; inhibition, % at 3 µM; 360,000 tested, 0.59% active;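 active = inhibition above a per-plate cutoff, the mean of that plate's test compounds plus 3 SD, cut at about 27% in these data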;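 note: 0% = acetylcholine EC80 with DMSO and 100% = DMSO without agonist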
# M5 ag – human M5 muscarinic receptor agonists, primary screen, CHO-K1 cells, Fluo-8 calcium fluorescence. CHO-K1 hM5 cells; 0% DMSO wells, 100% maximal acetylcholine response. AID 624037, 2012. 360,000 tested, 0.19% active. activation, % at 3 µM. Muscarinic acetylcholine receptor M5 (Homo sapiens), P08912;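 active = activation above the run's mean over test compounds plus 3 SD, cut at about 23% in these data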;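 note: signal is peak over basal fluorescence ratio across the kinetic read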
# M4 PAM – human M4 muscarinic receptor positive allosteric modulators, primary screen, CHO-K1 cells, Fluo-8 calcium fluorescence. activation, % at 3 µM. 360,000 tested, 0.4% active. CHO-K1 hM4/Gqi5, ACh EC20; 0% = ACh EC20, 100% = maximal ACh. Muscarinic acetylcholine receptor M4 (Homo sapiens), P08173;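 active = activation above its plate's cutoff, the mean activation of sample wells plus 3 SD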
# Active calls of the source: *.
SMILES,CHRM5 PAM,CHRM4 antagonist,M4 ag,M5 antag,M5 ag,M4 PAM
CN1CCN(c2ccc(-c3cc(NC=O)c4ncc(-c5ccccc5)n4c3)cc2)CC1,-4.6,0.6,3.0,4.0,-1.5,1.3
COC(=O)CN(C)C(=O)c1ccc2nc(Cc3cccc(Cl)c3)oc2c1,-3.5,7.7,0.4,13.5,0.0,-6.7
CCCCNC(=O)c1ccc(SCC(=O)N(CC)CC)c([N+](=O)[O-])c1,18.9*,-13.1,1.5,-11.9,5.8,4.1
OC[C@@H]1CN(Cc2ccco2)C[C@H](n2cnc3c(NCc4ccc(F)cc4)ncnc32)O1,5.2,-6.8,1.6,-10.3,3.0,-2.0
O=C1C=CC(=O)N1c1ccc2c(c1)Cc1cc(F)ccc1-2,10.1,37.4*,8.0,-3.4,-2.1,-8.5
COc1ccc(-n2nc(C(=O)NCC(=O)N3CCN(Cc4ccccc4)CC3)c3ccccc3c2=O)cc1OC,-11.8,16.8,17.6,29.3*,-1.2,-13.8
COc1cc(CNCCc2ccc(S(N)(=O)=O)cc2)ccc1OCc1ccc(Cl)cc1,-5.5,5.5,15.4,4.3,-4.5,-3.3
CC(C)(C)C(=O)c1sc2nc(-c3cccs3)cc(C(F)(F)F)c2c1N,6.2,9.4,1.4,-8.6,0.4,-1.4
COc1cc(/C=C2\SC(=S)N(NC(=O)c3cccc(O)c3)C2=O)ccc1O,-9.4,11.9,36.1*,8.6,9.9,-13.5
Cc1cn([C@@H](CCCCNC(=O)OC(C)(C)C)C(=O)NCCCCCCCCCCC(=O)N2CCN(C(=O)OC(C)(C)C)CC2)nn1,-40.0,40.1*,28.2,19.2,0.0,-16.5
CCC(C)C(NC(=O)OC(C)(C)C)C(=O)NC(C)C(N)=O (stereo not drawn),-10.6,-6.6,5.8,6.9,1.0,-9.5
CC(=O)CC(=O)Nc1ccc(Nc2ccccc2)cc1,-2.3,29.9*,1.9,-1.3,0.5,-12.0
Cn1c(C(=O)NCC2CCCO2)cc2c(=O)[nH]c3ccccc3c21 (stereo not drawn),0.5,-15.4,3.2,-7.5,0.2,27.8*
CN(c1ccc(Cl)cc1)c1cc2c(c3c1ccn3C)C1CCC2O1 (stereo not drawn),-3.4,-11.9,-1.1,-0.9,-0.5,-4.5
O=C(Nc1ccc(S(=O)(=O)N2CCCCC2)cc1)c1ccc(CN2CCc3ccccc3C2)cc1,-12.1,40.4*,8.5,15.7,-4.1,-15.6
CC(C)C[C@H](NC(=O)c1nc[nH]c1C(=O)NCCCCCNC(=O)OC(C)(C)C)C(=O)OC(C)(C)C,-20.6,49.7*,4.1,-3.3,-5.6,-13.7
CCC(c1nnc(SCC(=O)Nc2cc(S(C)(=O)=O)ccc2Cl)n1Cc1ccccc1)N(C)C (stereo not drawn),-1.5,-14.6,1.1,7.6,-3.9,6.3
O=C(NCc1ccccc1)NC(=O)c1ccc(Cl)cc1,18.8*,-7.2,0.5,-7.6,-0.3,0.9
Cc1ccsc1C(=O)N1CCCC(C)(C(=O)NS(=O)(=O)C2CC2)C1 (stereo not drawn),0.2,0.9,0.6,4.9,0.3,1.9
COC(=O)C1=C(N)Oc2cc(C)n(C)c(=O)c2C1c1ccc(Cl)c(Cl)c1 (stereo not drawn),-6.1,-3.0,0.8,-1.6,0.5,-4.9
CC1CCN(c2c(NCC3CCC(C(=O)N4CCCCC4)CC3)c(=O)c2=O)CC1 (stereo not drawn),-12.4,-1.0,2.4,-1.0,-0.8,-9.3
Cc1cccc(NC(=O)C(=O)C2C(=O)Nc3ccccc32)c1 (stereo not drawn),18.7*,14.8,2.1,-5.8,2.3,0.1
Cc1ccc2c(c1)C(=O)C(=O)N2Cc1ccc(F)cc1,5.9,-2.2,1.6,14.3,21.1,1.3
CCOC(=O)c1[nH]c2ccc(Br)cc2c1NC(=O)CCN1CCCC(C)(C)C1,-20.4,32.6*,2.7,46.0*,-6.4,-33.7
CC#CC[N+](C)(C)CCCCCCCC,-1.6,12.2,-0.2,1.0,-14.8,-5.5
CC(=O)c1ccc(NC(=O)Nc2ccc(Cl)cc2)cc1,-20.6,5.8,27.5,24.0,10.2,-14.5
